Measured values as given in ChEMBL document CHEMBL1208679, “Synthesis and evaluation of a new series of Neuropeptide S receptor antagonists” (Bioorg Med Chem Lett, 2010).
Active and inactive are the calls of the source. The calls are words filed in the database; no cut-off is given here.

Experiments:
[1] = molecular target: T1, MDR1 (ABCB1, P-glycoprotein) (Homo sapiens, UniProt P08183); assay: Permeability of the compound assessed as MDR1-mediated directional transport ratio by cell based assay; conditions: not told
T1 sequence (P08183 whole entry): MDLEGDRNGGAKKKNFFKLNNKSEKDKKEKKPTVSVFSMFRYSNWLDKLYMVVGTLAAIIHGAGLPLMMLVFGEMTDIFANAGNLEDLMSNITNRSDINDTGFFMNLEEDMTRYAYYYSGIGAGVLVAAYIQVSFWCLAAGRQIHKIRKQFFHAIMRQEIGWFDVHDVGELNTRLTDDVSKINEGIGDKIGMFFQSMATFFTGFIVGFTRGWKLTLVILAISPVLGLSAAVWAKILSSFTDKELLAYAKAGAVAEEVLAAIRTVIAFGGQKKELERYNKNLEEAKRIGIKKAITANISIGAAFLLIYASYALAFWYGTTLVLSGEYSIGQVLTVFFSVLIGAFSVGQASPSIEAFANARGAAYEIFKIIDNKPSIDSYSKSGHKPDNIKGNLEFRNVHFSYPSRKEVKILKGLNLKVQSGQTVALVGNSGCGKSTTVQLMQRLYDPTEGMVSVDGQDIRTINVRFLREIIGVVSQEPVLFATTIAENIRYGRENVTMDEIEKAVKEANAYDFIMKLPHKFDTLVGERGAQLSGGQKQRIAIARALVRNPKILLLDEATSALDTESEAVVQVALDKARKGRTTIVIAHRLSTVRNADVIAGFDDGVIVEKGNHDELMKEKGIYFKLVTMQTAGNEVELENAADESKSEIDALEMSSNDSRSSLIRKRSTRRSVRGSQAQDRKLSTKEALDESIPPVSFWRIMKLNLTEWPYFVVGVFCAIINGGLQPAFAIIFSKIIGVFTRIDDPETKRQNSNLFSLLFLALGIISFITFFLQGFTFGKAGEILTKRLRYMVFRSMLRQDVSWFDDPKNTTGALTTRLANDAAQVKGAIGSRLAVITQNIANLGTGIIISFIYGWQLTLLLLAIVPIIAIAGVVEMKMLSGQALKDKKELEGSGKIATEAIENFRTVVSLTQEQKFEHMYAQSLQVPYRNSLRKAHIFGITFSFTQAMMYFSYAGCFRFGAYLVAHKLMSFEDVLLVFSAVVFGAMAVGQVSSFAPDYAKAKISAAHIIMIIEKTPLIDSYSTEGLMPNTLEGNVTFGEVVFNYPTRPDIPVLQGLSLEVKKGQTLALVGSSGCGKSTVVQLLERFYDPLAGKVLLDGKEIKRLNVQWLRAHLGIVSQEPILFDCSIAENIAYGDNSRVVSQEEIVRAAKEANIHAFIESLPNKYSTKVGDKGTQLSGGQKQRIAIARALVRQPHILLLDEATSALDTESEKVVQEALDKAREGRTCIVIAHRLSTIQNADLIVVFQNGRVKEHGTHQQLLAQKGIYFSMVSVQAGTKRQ
Outline: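 MDR1 directional transport ratio, calculated as (B to A)/(A to B). Average of three experiments.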

[2] = molecular target: T2, Neuropeptide S receptor (Homo sapiens, UniProt Q6W5P4); assay: Antagonist activity at human recombinant NPS receptor expressed in CHOK1 cells assessed as inhibition of NPS-induced calcium mobilization by FLIPR assay; assay type: functional, cell-based, CHO-K1
T2 sequence (Q6W5P4 whole entry): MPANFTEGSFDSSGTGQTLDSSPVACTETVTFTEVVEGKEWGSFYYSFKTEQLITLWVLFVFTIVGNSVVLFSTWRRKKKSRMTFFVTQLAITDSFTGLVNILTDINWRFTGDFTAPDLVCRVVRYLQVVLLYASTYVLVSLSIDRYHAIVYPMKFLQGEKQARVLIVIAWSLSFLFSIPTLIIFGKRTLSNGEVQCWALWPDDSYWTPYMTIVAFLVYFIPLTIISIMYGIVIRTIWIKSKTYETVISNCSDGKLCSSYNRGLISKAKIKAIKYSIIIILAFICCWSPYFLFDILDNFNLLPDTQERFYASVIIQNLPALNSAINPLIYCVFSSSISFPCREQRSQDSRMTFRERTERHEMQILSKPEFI
Outline: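 Dual-sequence FLIPR Ca2+ mobilization in CHOK1 cells expressing recombinant NPSR, plated 24 h before the run. Fluo4AM dye loaded 1 h at 37 °C, 5% CO2. Cells incubated with titrated compound for 4 min, then an EC80 of human NPS added and read for another 4 min. Inhibition calculated against NPS-stimulated control wells. IC50 from 4-parameter logistic fits, averaged over at least two experiments.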

[3] = molecular target: T1, MDR1 (ABCB1, P-glycoprotein); assay: (§1) Permeability of the compound assessed as MDR1-passive permeability by cell based assay; conditions: not told; read-out: permeability
Outline: (§2)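 Passive permeability expressed as Papp in 10^-6 cm/s.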

[4] = Protein binding in human plasma; conditions: read-out: PPB (converted)
[5] = tested on: Plasma; assay: Protein binding in human plasma; assay type: ADME, cell-free
[6] = molecular target: T3, Neuropeptide S receptor (Rattus norvegicus, UniProt P0C0L6); assay: Displacement of [3H]quinolinone from rat NPS receptor
T3 sequence (P0C0L6 whole entry): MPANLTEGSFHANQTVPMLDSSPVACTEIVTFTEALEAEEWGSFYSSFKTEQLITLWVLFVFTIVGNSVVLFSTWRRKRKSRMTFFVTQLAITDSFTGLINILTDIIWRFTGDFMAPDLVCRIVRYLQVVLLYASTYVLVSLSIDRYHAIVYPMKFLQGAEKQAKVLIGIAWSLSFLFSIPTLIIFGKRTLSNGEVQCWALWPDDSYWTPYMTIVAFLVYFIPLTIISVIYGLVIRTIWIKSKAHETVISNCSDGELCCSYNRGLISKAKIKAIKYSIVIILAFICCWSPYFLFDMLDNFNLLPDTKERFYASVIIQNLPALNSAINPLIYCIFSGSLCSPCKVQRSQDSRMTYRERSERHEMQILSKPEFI

[7] = tested on: Rattus norvegicus; assay: Ex vivo receptor occupancy in ip dosed rat brain superior coliculus assessed inhibition of [125I]NPS binding after 30 mins; assay type: functional, organism-based
Outline: (§3)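 Compound given 30 mg/kg ip in 25% HPB cyclodextrin. Brain taken 30 min after dosing (n = 4 rats, 2–3 sections/rat). Tissue sections incubated with 0.5 nM 125I-hNPS for 30 min, with 2 µM unlabeled hNPS defining nonspecific binding. Mean percent occupancy in AON, DEN or SC relative to vehicle was plotted against plasma compound concentration, with IC50 from nonlinear regression.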

[8] = Drug level in rat plasma at 30 mg/kg, ip after 0.5 hrs; assay type: ADME, organism-based; design: dose 30 mg/kg, route intraperitoneal; conditions: read-out: Drug uptake
Outline: (§4)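 Rats dosed 30 mg/kg ip. Plasma, brain and CSF levels measured at 0.5 h and 2.0 h and reported in nM.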

[9] = molecular target: ATP-dependent translocase ABCB1 (Homo sapiens, UniProt P08183); assay: as §1; outline: as §2
Sequence of ATP-dependent translocase ABCB1 (P08183 whole entry): as the sequence (P08183 whole entry) above

[10] = Drug level in rat cerebrospinal fluid at 30 mg/kg, ip after 2 hrs; assay type: ADME, organism-based; design: dose 30 mg/kg, route intraperitoneal; conditions: read-out: Drug uptake; outline: as §4
[11] = tested on: Rattus norvegicus; assay: Ex vivo receptor occupancy in ip dosed rat brain anterior olfactory nucleus assessed inhibition of [125I]NPS binding after 30 mins; assay type: functional, organism-based; outline: as §3
[12] = Drug level in rat cerebrospinal fluid at 30 mg/kg, ip after 0.5 hrs; assay type: ADME, organism-based; design: dose 30 mg/kg, route intraperitoneal; conditions: read-out: Drug uptake; outline: as §4
[13] = Drug level in rat brain at 30 mg/kg, ip after 0.5 hrs; assay type: ADME, organism-based; design: dose 30 mg/kg, route intraperitoneal; conditions: read-out: Drug uptake; outline: as §4
[14] = molecular target: T3, Neuropeptide S receptor; assay: Displacement of [125I]NPS from NPS receptor in rat brain superior coliculus after 30 mins; assay type: tissue-based
Outline: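 Rat brain sections from vehicle-treated animals (25% HPB cyclodextrin/75% sterile water, ip), preincubated in vitro with titrated compound. Nonspecific binding from co-incubation with 2 µM unlabeled hNPS. 2–3 sections per concentration. Mean ± SEM.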

[15] = Drug level in rat brain at 30 mg/kg, ip after 2 hrs; assay type: ADME, organism-based; design: dose 30 mg/kg, route intraperitoneal; conditions: read-out: Drug uptake; outline: as §4
[16] = tested on: Rattus norvegicus; assay: Ex vivo receptor occupancy in ip dosed rat brain dorsal endopiriform nucleus assessed inhibition of [125I]NPS binding after 30 mins; assay type: functional, organism-based; outline: as §3
[17] = Drug level in rat plasma at 30 mg/kg, ip after 2 hrs; assay type: ADME, organism-based; design: dose 30 mg/kg, route intraperitoneal; conditions: read-out: Drug uptake; outline: as §4
[18] = tested on: Rattus norvegicus; assay: Ex vivo receptor occupancy of NPS receptor in rat brain superior coliculus at 30 mg/kg, ip after 30 mins; assay type: functional, organism-based; design: dose 30 mg/kg; outline: as §3
[19] = tested on: Rattus norvegicus; assay: Ex vivo receptor occupancy of NPS receptor in rat brain anterior olfactory nucleus at 30 mg/kg, ip after 30 mins; assay type: functional, organism-based; design: dose 30 mg/kg; outline: as §3
[20] = tested on: Rattus norvegicus; assay: Ex vivo receptor occupancy of NPS receptor in rat brain dorsal endopiriform nucleus at 30 mg/kg, ip after 30 mins; assay type: functional, organism-based; design: dose 30 mg/kg; outline: as §3

| SMILES | efflux ratio [1] | IC50 [2] [nM] | Papp [3] [×10⁻⁶ cm/s] | also measured |
| --- | --- | --- | --- | --- |
| CC(CCN1CCCC1)N(Cc1cc2ccccc2n(C)c1=O)C(=O)C1CCCCC1 (configuration not stated) |  | 1580 |  |  |
| CC(CCN1CCOCC1)N(Cc1cc2ccccc2n(C)c1=O)C(=O)C1CCCCC1 (configuration not stated) |  | 725 |  |  |
| CCC(C)(CCN1CCOCC1)N(Cc1cc2ccccc2n(C)c1=O)C(=O)C1CCCCC1 (racemic) |  | 23 | 18 |  |
| CCC(C)(CCN1CCOCC1)N(Cc1cc2ccccc2n(C)c1=O)C(=O)C1CCCCC1 (single isomer, unassigned; enantiomer 1) [listing 1 of 2 here] |  | 10 |  | PPB [5]: 82%; EC50 [6]: 1.3 nM; IC50 ([7]; 0.5 h): 130 nM; concentration at 0.5 h [8]: 4.34 µM; permeability [9]: 36 ×10⁻⁶ cm/s; concentration at 2 h [10]: 45 nM; IC50 ([11]; 0.5 h): 570 nM; concentration at 0.5 h [12]: 101 nM; concentration at 0.5 h [13]: 1690 nM; IC50 [14]: 1.44 nM; concentration at 2 h [15]: 665 nM; IC50 ([16]; 0.5 h): 380 nM; concentration at 2 h [17]: 2300 nM |
| CCC(C)(CCN1CCOCC1)N(Cc1cc2ccccc2n(C)c1=O)C(=O)C1CCCCC1 (single isomer, unassigned; enantiomer 1) [listing 2 of 2 here] |  |  |  | Activity [7]: Dose-dependent effect; Activity [18]: Active; Activity [11]: Dose-dependent effect; Activity [19]: Active; Activity [20]: Active; Activity [16]: Dose-dependent effect |
| CCC(C)(CCN1CCOCC1)N(Cc1cc2ccccc2n(C)c1=O)C(=O)C1CCCCC1 (single isomer, unassigned; enantiomer 2) |  | 785 |  |  |

Now from value to compound, other results behind:

| efflux ratio [1] | IC50 [2] [nM] | Papp [3] [×10⁻⁶ cm/s] | SMILES | also measured |
| --- | --- | --- | --- | --- |
| 10.6 | 18 |  | CN1CCN(C2(CN(Cc3cc4ccccc4n(C)c3=O)C(=O)C3CCCCC3)CCCCC2)CC1 |  |
|  | 326 |  | Cn1c(=O)c(CN(C(=O)C2CCCCC2)C(C)(C)CCN2CCCC2)cc2ccccc21 |  |
| 36 | 31 | 25 | Cn1c(=O)c(CN(C(=O)C2CCCCC2)C(C)(C)CCN2CCCCC2)cc2ccccc21 |  |
| 2 | 144 | 23 | Cn1c(=O)c(CN(C(=O)C2CCCCC2)C(C)(C)CCN2CCOCC2)cc2ccccc21 |  |
|  | 103 |  | CCC(CC)(CCN1CCOCC1)N(Cc1cc2ccccc2n(C)c1=O)C(=O)C1CCCCC1 |  |
|  | 398 |  | Cn1c(=O)c(CN(C(=O)C2CCCCC2)C2(CCN3CCOCC3)CCCCC2)cc2ccccc21 |  |
| 43 | 7 | 28 | CCC(C)(CCN1CCCCC1)N(Cc1cc2ccccc2n(C)c1=O)C(=O)C1CCCCC1 (racemic) | fraction unbound [4]: 0.11 |
| 2.6 | 14 | 33 | CCC(C)(CCN1CCC(F)CC1)N(Cc1cc2ccccc2n(C)c1=O)C(=O)C1CCCCC1 (racemic) |  |
| 1.1 | 22 | 25 | CCC(C)(CCN1CCC(F)(F)CC1)N(Cc1cc2ccccc2n(C)c1=O)C(=O)C1CCCCC1 (racemic) | fraction unbound [4]: 0.03 |
